The record followed here is ChEMBL document CHEMBL5233289, “Synthesis of Quinoline and Dihydroquinoline Embelin Derivatives as Cardioprotective Agents” (J Nat Prod, 2023).

Active and inactive are the calls of the source. No cut-off for these calls is given here.

The test system of data set [1] is H9c2. The data set can be described thus: Cardioprotective activity against doxorubicin-treated rat H9c2 cells assessed as decrease in Bax protein expression at 20 uM in presence of doxorubicin by immunoblot analysis. The class given is functional, cell-based. The method in brief:
(§1)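 H9c2 cell lysates after DOX (1 μM) alone or with derivative (20 μM) were run on SDS-PAGE and transferred to PVDF. Blots were probed for pAkt, Akt, pERK1/2, ERK1/2, Bax and Bcl-2, with β-actin as loading control. Detection used HRP secondary (2 h) and ECL, with densitometric quantification. Mean ± SD, n = 3.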
In general terms: Immunoblotting shows a protein as a band on a membrane.

The test system of data set [2] is H9c2. The data set can be described thus: Induction of oxidative stress in rat H9c2 cells assessed as increase in intracellular ROS level at 20 uM incubated for 24 hrs by DCFH-DA staining based fluorometric analysis. The following applies: h9c2, 24 h. The class given is toxicity, cell-based. In short, it runs like this: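 Intracellular ROS in H9c2 cells. Cells were treated with compound (20 μM) alone or with DOX (1 μM) over 24 h, with NAC (1 mM) as ROS inhibitor. They were then loaded with 10 μM DCFH-DA for 30 min at 37 °C in the dark. Fluorescence was read at 485/550 nm. Mean ± SD, n = 3.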

The test system of data set [3] is H9c2. The data set can be described thus: Antioxidant activity against rat H9c2 cells assessed as reduction in doxorubicin-induced oxidative stress by measuring reduction in intracellular ROS level at 20 uM incubated for 24 hrs by DCFH-DA staining based fluorometric analysis.
A further data set relates to MCF7. The data set can be described thus: Antagonizing activity against doxorubicin-induced antitumor activity in human MCF7 cells assessed as cell viability at 20 uM incubated for 24 hrs in presence of doxorubicin by MTT assay. The class given is toxicity, cell-based. The following applies: mcf7, 24 h. The method in brief:
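MCF-7 human breast cancer cells in DMEM with 10% FBS, 37 °C, 5% CO2. They were co-treated with compound (20 μM) plus DOX (1 μM) for 24 h. Viability was read by MTT: 1 h at 37 °C, formazan in DMSO, A540. Mean ± SD, n = 3.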
On the technique in general: Formazan colour is commonly taken as a measure of viable cells.

Data set [4] has as its system H9c2. The experiment in a line: Cardioprotective activity against doxorubicin-treated rat H9c2 cells assessed as increase in Bcl2 protein expression at 20 uM in presence of doxorubicin by immunoblot analysis. The class given is functional, cell-based. The method in brief: as §1
Data set [5] relates to H9c2. The data set can be described thus: Activation of Akt in rat H9c2 cells assessed as increase in Akt phosphorylation at 20 uM in presence of doxorubicin by immunoblot analysis. The format is cell-based. The following applies: filed as activator. The method in brief:
as §1

Data set [6] addresses Mitogen-activated protein kinase 1 and 3 (ERK2 and ERK1) (Rattus norvegicus) (UniProt P63086+P21708). The experiment in a line: Inhibition of doxorubicin-induced ERK1/2 activation in rat H9c2 cells assessed as reduction in ERK1/2 phosphorylation at 20 uM in presence of doxorubicin by immunoblot analysis. The class given is cell-based. In short, it runs like this: as §1
For data set [7], the system named is H9c2. The data set can be described thus: Antioxidant activity against rat H9c2 cells assessed as reduction in doxorubicin-induced oxidative stress by measuring reduction in intracellular ROS level at 1 mM incubated for 24 hrs by DCFH-DA staining based fluorometric analysis.
A short description of data set [8]: Cytotoxicity against mouse J774.A1 cells assessed as cell viability at 10 uM incubated for 24 hrs by MTT assay (reference value: 100%). The format is toxicity, cell-based. Particulars: read-out: Activity. The method in brief: (§2)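 J774A.1 murine macrophages or H9c2 rat cardiomyocytes, grown in DMEM with 10% FBS and 1% pen/strep, were seeded for 24 h and then incubated with compound alone for 24 h. MTT reagent was added for 1 h at 37 °C, formazan dissolved in DMSO, absorbance at 540 nm. Results relative to untreated cells, mean ± SD, n = 3.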

Data set [9] is described as follows: Cytotoxicity against rat H9c2 cells assessed as cell viability at 10 uM incubated for 24 hrs by MTT assay (reference value: 100%). The format is toxicity, cell-based. Particulars: read-out: Activity. In short, it runs like this: as §2
A short description of data set [10]: Cytotoxicity against mouse J774.A1 cells assessed as cell viability at 20 uM incubated for 24 hrs by MTT assay (reference value: 100%). The format is toxicity, cell-based. Particulars: read-out: Activity. The method in brief: as §2
Data set [11] concerns H9c2. The experiment in a line: Cardioprotective activity against rat H9c2 cells assessed as reduction in doxorubicin-induced cardiotoxicity by measuring cell viability at 20 uM incubated for 24 hrs in presence of doxorubicin by MTT assay. The format is functional. The method in brief:
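H9c2 rat cardiomyocytes in DMEM with 10% FBS, seeded for 24 h, then co-treated with compound (20 μM) and DOX (1 μM) for 24 h. MTT added for 1 h at 37 °C, formazan dissolved in DMSO, absorbance read at 540 nm. DOX alone served as positive control. Mean ± SD, n = 3.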

The nature of data set [12]: Cytotoxicity against rat H9c2 cells assessed as cell viability at 20 uM incubated for 24 hrs by MTT assay (reference value: 100%). The class given is toxicity, cell-based. Particulars: read-out: Activity. The method in brief: as §2

Chain of Mitogen-activated protein kinase 1 and 3 (ERK2 and ERK1) (Rattus norvegicus) (P21708 whole entry, looked up): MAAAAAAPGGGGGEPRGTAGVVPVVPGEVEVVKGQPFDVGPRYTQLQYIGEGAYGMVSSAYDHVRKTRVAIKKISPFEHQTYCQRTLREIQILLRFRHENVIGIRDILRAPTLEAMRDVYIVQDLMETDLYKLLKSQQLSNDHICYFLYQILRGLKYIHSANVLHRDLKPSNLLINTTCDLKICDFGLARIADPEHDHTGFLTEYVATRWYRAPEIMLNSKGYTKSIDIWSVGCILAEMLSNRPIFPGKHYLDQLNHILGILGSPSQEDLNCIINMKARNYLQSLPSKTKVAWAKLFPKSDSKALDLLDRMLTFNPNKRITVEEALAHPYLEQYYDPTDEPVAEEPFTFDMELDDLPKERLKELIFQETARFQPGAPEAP
Chain of Mitogen-activated protein kinase 1 and 3 (ERK2 and ERK1) (Rattus norvegicus) (P63086 whole entry, looked up): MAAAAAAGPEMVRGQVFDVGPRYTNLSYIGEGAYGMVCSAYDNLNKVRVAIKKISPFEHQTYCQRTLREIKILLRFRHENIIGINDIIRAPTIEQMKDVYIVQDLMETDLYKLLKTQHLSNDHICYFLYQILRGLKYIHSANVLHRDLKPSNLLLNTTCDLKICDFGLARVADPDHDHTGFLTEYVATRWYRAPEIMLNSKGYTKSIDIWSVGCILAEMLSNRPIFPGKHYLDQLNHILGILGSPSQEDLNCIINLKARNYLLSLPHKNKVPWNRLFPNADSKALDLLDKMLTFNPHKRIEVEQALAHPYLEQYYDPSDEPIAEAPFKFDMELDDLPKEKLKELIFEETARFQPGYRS

Turning to `CCCCCCCCCCCC1=C(O)C(=O)C2=C(Nc3ccccc3C2c2ccc(C)c(C)c2)C1=O` (stereo not given), the outcome with H9c2 [1], in the data set with H9c2 [3], in the data set with H9c2 [4] and in the data set on H9c2 [5] was Active. Further, the Activity result in the data set with H9c2 [2] and with MCF7 was “Non-Toxic” each time. In addition, the inhibition entry in [6] was “Active”.
Regarding `CC(=O)N[C@@H](CS)C(=O)O`, in the data set with H9c2 [7], the result was Active.
On to `CCCCCCCCCCCC1=C(O)C(=O)c2c(nc3ccc(OC)cc3c2-c2ccc([N+](=O)[O-])cc2)C1=O`, for which the viability at 24 h, 10 µM was found to be 81.9% in [8] and 99.2% in data set [9]. The outcome with H9c2 [1], with H9c2 [3], with H9c2 [4] and in the data set on H9c2 [5] was Active. The figures for the Activity entry in the data set with H9c2 [2], in the data set on MCF7 and in the data set on H9c2 [11] were “Non-Toxic”, “Non-Toxic” and 84.3%, respectively. The viability at 24 h, 20 µM is 76.3% in data set [10] and 94.4% in data set [12]. Also, the inhibition result in data set [6] is “Active”.
For the compound `CCCCCCCCCCCC1=C(O)C(=O)c2c(nc3ccccc3c2-c2ccc(Br)cc2)C1=O`, the result in the data set on H9c2 [1], with H9c2 [3], in the data set with H9c2 [4] and with H9c2 [5] was Active. Besides, the values for the Activity result with H9c2 [2], in the data set with MCF7 and in the data set with H9c2 [11] were “Non-Toxic”, “Non-Toxic” and 83.4%, respectively. In addition, the inhibition entry in data set [6] was “Active”.
With `CCCCCCCCCCCC1=C(O)C(=O)c2c(nc3ccc(Br)cc3c2-c2ccc([N+](=O)[O-])cc2)C1=O`, the outcome in the data set on H9c2 [1], with H9c2 [3], in the data set on H9c2 [4] and in the data set with H9c2 [5] was Active. The results for the Activity entry in the data set on H9c2 [2], in the data set with MCF7 and with H9c2 [11] were “Non-Toxic”, “Non-Toxic” and 91.2%, respectively. Moreover, in data set [6], the inhibition entry was “Active”.
For `CCCCCCCCCCCC1=C(O)C(=O)c2c(nc3ccccc3c2-c2ccc(F)cc2)C1=O`, the values for the Activity entry with MCF7 and in the data set on H9c2 [11] were “Toxic” and 81.4%, respectively.
In the case of `CCCCCCCCCCCC1=C(O)C(=O)c2c(nc3ccccc3c2-c2ccc([N+](=O)[O-])cc2)C1=O`, the outcome in the data set on H9c2 [1], in the data set on H9c2 [3], in the data set with H9c2 [4] and in the data set with H9c2 [5] was Active. Also, the Activity entry in the data set on H9c2 [2] and in the data set with MCF7 was “Non-Toxic” each time. Also, the inhibition entry in data set [6] is “Active”.
